# Laboratory results reported in ChEMBL document CHEMBL1147378, “Further lupane lactones from Kokoona ochracea” (1993).
# Experiments:
# LNCaP = assay: Cytotoxicity against human LNCAP cells after 72 hrs; assay type: functional; settings: read-out: ED50 (the source's name)
# Outline: (§1)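 Cells in media with penicillin, streptomycin, fungizone and NaHCO3, pH 7.1–7.2. Compounds dissolved in DMSO (0.5% v/v final) and tested in triplicate at four concentrations (0.16–20 μg/ml). Incubation 72 h at 37° under 5% CO2. Cells fixed in cold 50% TCA and stained with sulforhodamine B. Bound dye solubilized in 10 mM Tris base, OD read at 515 nm. ED50 taken from averaged % of DMSO-only controls.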
# [1] = Cytotoxicity against human multidrug-resistant KBV1 cells in presence of vinblastine after 72 hrs; assay type: functional; settings: KB-V1, 72 h, read-out: ED50 (the source's name)
# A-431 = assay: Cytotoxicity against human A431 cells after 72 hrs; assay type: functional; settings: A-431, 72 h, read-out: ED50 (the source's name); outline: as §1
# Lu1 = assay: Cytotoxicity against human Lu1 cells after 72 hrs; assay type: functional; settings: Lu1, 72 h, read-out: ED50 (the source's name); outline: as §1
# KB = assay: Cytotoxicity against human KB cells after 72 hrs; assay type: functional; settings: read-out: ED50 (the source's name); outline: as §1
# SK-MEL-2 = assay: Cytotoxicity against human SK-MEL-2 cells after 72 hrs; assay type: functional; settings: SK-MEL-2, 72 h, read-out: ED50 (the source's name)
# Outline: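 MEL-2 cells kept in a closed container. Treated in triplicate at four concentrations (0.16–20 μg/ml), DMSO 0.5% v/v final. Incubation 72 h at 37° without CO2. Cells fixed with cold 50% TCA, stained with sulforhodamine B, dye solubilized in 10 mM Tris, OD 515 nm. ED50 derived from averaged % of DMSO-only controls.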
# ZR-75-1 = assay: Cytotoxicity against human ZR-75-1 cells after 72 hrs; assay type: functional; settings: ZR-75-1, 72 h, read-out: ED50 (the source's name); outline: as §1
# [2] = Cytotoxicity against human U373 cells after 96 hrs; assay type: functional, U-373MG ATCC; settings: U373 MG, read-out: ED50 (the source's name)
# Outline: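 U373 cells grown in medium without fungizone. Treated in triplicate with four concentrations (0.16–20 μg/ml), DMSO 0.5% v/v final. Incubation 96 h at 37° under 5% CO2. Sulforhodamine B protein stain after cold 50% TCA fixation, OD 515 nm. ED50 derived from averaged % of DMSO-only controls.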
# [3] = Cytotoxicity against human multidrug-resistant KBV1 cells in absence of vinblastine after 72 hrs; assay type: functional; settings: KB-V1, 72 h, read-out: ED50 (the source's name); outline: as §1
# [4] = Cytotoxicity against human BC1 cells after 72 hrs; assay type: functional; settings: BC1, 72 h, read-out: ED50 (the source's name); outline: as §1
# P388 = assay: Cytotoxicity against mouse P388 cells after 48 hrs; assay type: functional; settings: P388, 48 h, read-out: ED50 (the source's name)
# Outline: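 Murine P-388 cells grown in medium without fungizone. Treated in triplicate at four concentrations (0.16–20 μg/ml), DMSO 0.5% v/v final. Incubation 48 h at 37° under 5% CO2. Fixed with 20% TCA, stained with sulforhodamine B, Tris-solubilized OD read at 515 nm. ED50 derived from averaged % of DMSO-only controls.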
# Col2 = assay: Cytotoxicity against human Col2 cells after 72 hrs; assay type: functional; settings: Col2, 72 h, read-out: ED50 (the source's name); outline: as §1
# HT-1080 = assay: Cytotoxicity against human HT1080 cells after 48 hrs; assay type: functional; settings: HT-1080, 48 h, read-out: ED50 (the source's name)
# Outline: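 HT-1080 cells exposed in triplicate to four concentrations (0.16–20 μg/ml) of compound from DMSO stock (0.5% v/v final). Incubation 48 h at 37° under 5% CO2. Read-out by cold 50% TCA fixation, sulforhodamine B staining and Tris-solubilized OD at 515 nm. ED50 derived from averaged % of DMSO-only controls.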
Compound,EC50 (LNCaP) [µg/mL],EC50 [1] [µg/mL],EC50 (A-431) [µg/mL],EC50 (Lu1) [µg/mL],EC50 (KB) [µg/mL],EC50 (SK-MEL-2) [µg/mL],EC50 (ZR-75-1) [µg/mL],EC50 [2] [µg/mL],EC50 [3] [µg/mL],EC50 [4] [µg/mL],EC50 (P388) [µg/mL],EC50 (Col2) [µg/mL],EC50 (HT-1080) [µg/mL]
CC(=O)OC[C@]1(OC(C)=O)C(=O)O[C@@H]2C[C@]3(C)CC[C@]4(C)[C@@H](CC[C@@H]5[C@@]6(C)CCC(=O)C(C)(C)[C@@H]6CC[C@]54C)[C@@H]3[C@@H]21,> 20,6.7,> 20,> 20,16.8,6.2,11.5,> 20,18.3,> 20,4.8,> 20,> 20
CC(=O)OC[C@]1(O)C(=O)O[C@@H]2C[C@]3(C)CC[C@]4(C)[C@@H](CC[C@@H]5[C@@]6(C)CCC(=O)C(C)(C)[C@@H]6CC[C@]54C)[C@@H]3[C@@H]21,> 20,11.7,> 20,> 20,16.7,20,> 20,> 20,14.6,> 20,4.6,> 20,> 20
CC1(C)C(=O)CC[C@]2(C)[C@H]3CC[C@H]4[C@@H]5[C@H]6[C@@H](C[C@]5(C)CC[C@@]4(C)[C@]3(C)CC[C@@H]12)OC(=O)[C@@]6(O)CO [OCHRACEOLIDE D],15.5,> 20,9.5,> 20,> 20,> 20,> 20,3.9,> 20,> 20,> 5,> 20,14.7
C=C1C(=O)O[C@@H]2C[C@]3(CO)CC[C@]4(C)[C@@H](CC[C@@H]5[C@@]6(C)CCC(=O)C(C)(C)[C@@H]6CC[C@]54C)[C@@H]3[C@H]12 [OCHRACEOLIDE E],> 20,> 20,> 20,> 20,> 20,11.9,18.8,8.6,> 20,> 20,> 5,> 20,12.2
